Measured values published in article PMC2637182 (Journal of the American Chemical Society, 2008).

How the values were obtained:
Experiment in all cases: Continuous fluorescence kinase assay, kinetic parameters of the substrate
Assay type in all cases: biochemical
Src = Src (Homo sapiens, UniProt P12931); conditions: for Km / Vmax: initial slopes, direct fit of ν vs [S], Briggs-Haldane equation, mean ± s.e.m. of triplicate, SEM; for Catalytic Efficiency: kcat/KM (min^-1 μM^-1) normalized to the BTF substrate
Summary of the method: (§1)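 Sox-labelled peptide substrates were phosphorylated by the kinase and monitored continuously by fluorescence (λex 360 nm, λem 485 nm) in a fluorometer or a 96-well plate reader. KM and Vmax came from initial slopes, corrected for substrate and product fluorescence, and a direct Briggs-Haldane fit of ν vs [S]. Values are mean ± s.e.m. of triplicates. kcat/KM was normalized to the BTF substrate within each kinase.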

MK2 = MK2 (Homo sapiens, UniProt P49137); conditions: initial slopes, direct fit of ν vs [S], Briggs-Haldane equation, mean ± s.e.m. of triplicate, SEM
Summary of the method: (§2)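 Sox-containing peptide substrate becomes fluorescent on phosphorylation through Mg2+ chelation-enhanced fluorescence. Fluorescence was read continuously at λex 360 nm and λem 485 nm. Reaction components were simply mixed, and the reaction was run in a fluorometer or in a 96-well fluorescence plate reader. Rates at varied substrate levels were fitted directly as ν vs [S] to the Briggs-Haldane equation. Each was run in triplicate.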

PKA = PKA (Homo sapiens, UniProt P17612); conditions: for Km / Vmax: initial slopes, direct fit of ν vs [S], Briggs-Haldane equation, mean ± s.e.m. of triplicate, SEM
Summary of the method: as §1

Akt1 = Akt1 (Homo sapiens, UniProt P31749); conditions: initial slopes, direct fit of ν vs [S], Briggs-Haldane equation, mean ± s.e.m. of triplicate, SEM
Summary of the method: as §2

Pim2 = Pim2 (Homo sapiens, UniProt Q9P1W9); conditions: initial slopes, direct fit of ν vs [S], Briggs-Haldane equation, mean ± s.e.m. of triplicate, SEM
Abl = Abl (Homo sapiens, UniProt P00519); conditions: initial slopes, direct fit of ν vs [S], Briggs-Haldane equation, mean ± s.e.m. of triplicate, SEM
Summary of the method: as §2

PKCβI = PKCβI (Homo sapiens, UniProt P05771)
IRK = IRK (Homo sapiens, UniProt P06213); conditions: for Km / Vmax: initial slopes, direct fit of ν vs [S], Briggs-Haldane equation, mean ± s.e.m. of triplicate, SEM; for Catalytic Efficiency: kcat/KM (min^-1 μM^-1) normalized to the BTF substrate
Summary of the method: as §1

PKCδ = PKCδ (Homo sapiens, UniProt Q05655)
[1] = initial slopes, direct fit of ν vs [S], Briggs-Haldane equation, mean ± s.e.m. of triplicate, NS = Not a Substrate, SEM

Chain of PKCβI (P05771 whole entry): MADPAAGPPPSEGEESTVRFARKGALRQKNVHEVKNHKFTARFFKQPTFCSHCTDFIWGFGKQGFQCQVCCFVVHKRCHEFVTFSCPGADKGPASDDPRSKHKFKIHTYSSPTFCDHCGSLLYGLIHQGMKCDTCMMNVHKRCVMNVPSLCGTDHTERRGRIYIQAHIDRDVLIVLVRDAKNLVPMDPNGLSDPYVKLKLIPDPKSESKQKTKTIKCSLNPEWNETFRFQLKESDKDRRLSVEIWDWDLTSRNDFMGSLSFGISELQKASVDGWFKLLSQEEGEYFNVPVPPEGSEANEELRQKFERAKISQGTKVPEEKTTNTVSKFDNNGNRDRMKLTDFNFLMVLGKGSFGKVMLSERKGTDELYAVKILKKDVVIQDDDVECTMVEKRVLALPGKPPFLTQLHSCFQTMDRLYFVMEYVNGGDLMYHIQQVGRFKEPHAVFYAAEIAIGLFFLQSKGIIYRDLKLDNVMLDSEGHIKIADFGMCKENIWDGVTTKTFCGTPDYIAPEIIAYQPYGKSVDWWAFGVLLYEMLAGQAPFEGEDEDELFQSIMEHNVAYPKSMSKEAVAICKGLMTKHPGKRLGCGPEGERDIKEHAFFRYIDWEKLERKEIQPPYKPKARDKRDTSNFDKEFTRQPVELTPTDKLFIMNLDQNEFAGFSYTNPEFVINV
Chain of IRK (P06213 1012-1310 limits assumed): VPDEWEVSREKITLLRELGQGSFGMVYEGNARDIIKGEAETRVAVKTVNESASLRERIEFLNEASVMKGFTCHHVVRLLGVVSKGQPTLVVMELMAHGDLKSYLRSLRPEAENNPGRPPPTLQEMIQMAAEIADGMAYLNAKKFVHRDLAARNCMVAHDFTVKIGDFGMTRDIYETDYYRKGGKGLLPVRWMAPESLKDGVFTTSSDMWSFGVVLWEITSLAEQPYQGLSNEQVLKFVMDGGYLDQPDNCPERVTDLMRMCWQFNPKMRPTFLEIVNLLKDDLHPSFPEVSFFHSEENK
Chain of PKCδ (Q05655 whole entry): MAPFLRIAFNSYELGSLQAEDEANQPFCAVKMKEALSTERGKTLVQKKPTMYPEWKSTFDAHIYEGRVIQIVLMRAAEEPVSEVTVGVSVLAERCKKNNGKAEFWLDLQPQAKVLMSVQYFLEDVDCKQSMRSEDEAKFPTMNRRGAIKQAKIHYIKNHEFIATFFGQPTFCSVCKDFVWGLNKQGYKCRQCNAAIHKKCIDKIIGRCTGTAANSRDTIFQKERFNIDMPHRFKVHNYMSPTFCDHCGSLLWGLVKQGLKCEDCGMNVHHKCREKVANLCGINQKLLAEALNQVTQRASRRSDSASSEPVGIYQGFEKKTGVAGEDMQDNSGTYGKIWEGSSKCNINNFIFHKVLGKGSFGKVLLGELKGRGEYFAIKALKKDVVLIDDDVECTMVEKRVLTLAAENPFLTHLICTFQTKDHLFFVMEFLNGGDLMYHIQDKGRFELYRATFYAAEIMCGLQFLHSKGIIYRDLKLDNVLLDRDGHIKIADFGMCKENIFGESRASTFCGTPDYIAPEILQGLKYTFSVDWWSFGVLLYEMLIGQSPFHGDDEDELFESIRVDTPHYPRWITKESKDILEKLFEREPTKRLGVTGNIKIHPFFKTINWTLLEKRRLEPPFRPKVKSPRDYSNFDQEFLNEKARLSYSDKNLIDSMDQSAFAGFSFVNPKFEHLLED
Chain of Pim2 (Q9P1W9 whole entry, species assumed): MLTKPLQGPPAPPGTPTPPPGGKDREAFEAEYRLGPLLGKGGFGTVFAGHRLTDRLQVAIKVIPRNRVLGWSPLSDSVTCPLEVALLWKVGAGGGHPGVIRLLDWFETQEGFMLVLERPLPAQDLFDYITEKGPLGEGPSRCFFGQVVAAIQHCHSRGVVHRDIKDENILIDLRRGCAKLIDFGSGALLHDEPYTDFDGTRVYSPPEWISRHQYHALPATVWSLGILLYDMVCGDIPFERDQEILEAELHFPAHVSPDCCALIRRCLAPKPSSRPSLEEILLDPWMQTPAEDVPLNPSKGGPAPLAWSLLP
Chain of Akt1 (P31749 whole entry, species assumed): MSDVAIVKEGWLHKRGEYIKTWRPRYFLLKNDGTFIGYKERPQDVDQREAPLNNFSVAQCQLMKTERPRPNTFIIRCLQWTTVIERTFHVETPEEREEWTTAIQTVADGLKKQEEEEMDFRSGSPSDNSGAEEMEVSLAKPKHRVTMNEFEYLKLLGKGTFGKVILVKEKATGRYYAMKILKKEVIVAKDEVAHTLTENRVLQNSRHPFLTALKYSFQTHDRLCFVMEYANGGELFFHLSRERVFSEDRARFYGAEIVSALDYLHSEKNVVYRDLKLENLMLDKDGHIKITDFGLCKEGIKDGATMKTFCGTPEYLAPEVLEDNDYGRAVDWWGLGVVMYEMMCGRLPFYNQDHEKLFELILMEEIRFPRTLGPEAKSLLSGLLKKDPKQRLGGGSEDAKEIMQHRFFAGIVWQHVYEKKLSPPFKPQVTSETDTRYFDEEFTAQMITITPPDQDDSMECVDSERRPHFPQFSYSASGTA
Chain of MK2 (P49137 whole entry, species assumed): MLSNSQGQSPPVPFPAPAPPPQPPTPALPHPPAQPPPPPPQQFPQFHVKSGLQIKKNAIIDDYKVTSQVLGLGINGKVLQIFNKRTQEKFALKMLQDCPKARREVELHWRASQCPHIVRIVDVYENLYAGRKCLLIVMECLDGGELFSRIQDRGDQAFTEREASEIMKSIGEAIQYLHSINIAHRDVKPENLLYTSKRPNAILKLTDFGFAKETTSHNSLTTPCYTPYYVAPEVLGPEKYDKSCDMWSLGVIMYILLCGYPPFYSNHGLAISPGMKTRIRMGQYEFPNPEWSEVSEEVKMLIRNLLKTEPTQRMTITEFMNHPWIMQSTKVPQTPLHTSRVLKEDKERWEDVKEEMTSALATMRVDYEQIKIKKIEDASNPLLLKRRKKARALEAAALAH
Chain of Abl (P00519 whole entry, species assumed): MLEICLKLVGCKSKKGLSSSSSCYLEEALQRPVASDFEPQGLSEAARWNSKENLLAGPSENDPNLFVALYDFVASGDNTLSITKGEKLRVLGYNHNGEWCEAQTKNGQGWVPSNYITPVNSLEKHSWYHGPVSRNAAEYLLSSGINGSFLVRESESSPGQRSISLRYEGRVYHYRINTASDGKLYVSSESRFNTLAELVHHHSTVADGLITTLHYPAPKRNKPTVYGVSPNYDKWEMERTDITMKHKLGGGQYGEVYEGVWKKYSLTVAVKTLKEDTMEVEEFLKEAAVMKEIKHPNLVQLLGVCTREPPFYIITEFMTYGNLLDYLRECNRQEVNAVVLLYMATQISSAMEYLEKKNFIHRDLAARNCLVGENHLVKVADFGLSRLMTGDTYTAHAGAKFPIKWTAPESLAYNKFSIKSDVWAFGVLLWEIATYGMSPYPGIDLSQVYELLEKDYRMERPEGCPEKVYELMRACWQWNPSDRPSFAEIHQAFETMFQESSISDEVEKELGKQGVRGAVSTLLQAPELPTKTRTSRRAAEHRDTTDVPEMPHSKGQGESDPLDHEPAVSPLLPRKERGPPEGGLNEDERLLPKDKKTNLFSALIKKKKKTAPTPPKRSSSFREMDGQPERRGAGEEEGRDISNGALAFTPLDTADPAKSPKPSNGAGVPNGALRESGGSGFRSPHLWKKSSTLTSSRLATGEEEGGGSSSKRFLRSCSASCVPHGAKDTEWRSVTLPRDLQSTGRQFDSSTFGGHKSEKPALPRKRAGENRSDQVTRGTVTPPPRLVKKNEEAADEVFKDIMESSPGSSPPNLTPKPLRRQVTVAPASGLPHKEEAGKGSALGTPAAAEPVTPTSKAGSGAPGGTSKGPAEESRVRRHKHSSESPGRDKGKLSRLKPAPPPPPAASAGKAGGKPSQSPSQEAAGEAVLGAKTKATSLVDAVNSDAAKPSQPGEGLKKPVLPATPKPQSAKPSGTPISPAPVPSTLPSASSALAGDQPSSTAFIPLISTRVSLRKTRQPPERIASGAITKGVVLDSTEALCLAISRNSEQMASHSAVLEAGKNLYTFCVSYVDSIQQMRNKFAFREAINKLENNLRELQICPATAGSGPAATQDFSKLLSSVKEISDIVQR

Ac-AEE-CSox-IY*GEFEAKKKK-CONH2 [Src RDF]
Km (Src): 7 ± 1 µM
Vmax (Src): 3.4 ± 0.2 µmol/mg/min
Catalytic Efficiency (Src): 28

Ac-AHLQRQLS*I-CSox-HH-CONH2 [MK2 RDF]
Km (MK2): 1.2 ± 0.2 µM
Vmax (MK2): 1.3 ± 0.1 µmol/mg/min

Ac-ALRRAS*L-CSox-AA-CONH2 [PKA RDF]
Km (PKA): 2.6 ± 0.3 µM
Vmax (PKA): 17.9 ± 0.8 µmol/mg/min
Catalytic Efficiency (PKA; kcat/KM (min^-1 μM^-1) normalized to the BTF substrate): 1

Ac-ARKRERAYS*F-CSox-HHA-CONH2 [Akt1 RDF]
Km (Akt1): 0.69 ± 0.11 µM
Vmax (Akt1): 2.5 ± 0.2 µmol/mg/min

Ac-ARKRRRHPS*G-CSox-PTA-CONH2 [Pim2 RDF]
Km (Pim2): 1.4 ± 0.1 µM
Vmax (Pim2): 0.67 ± 0.02 µmol/mg/min

Ac-E-CSox-IY*AAPFAKKK-CONH2 [Abl RDF]
Km (Abl): 10.5 ± 1.5 µM
Vmax (Abl): 19.1 ± 1.0 µmol/mg/min

Ac-LKR-CSox-AS*FKKFA-CONH2 [PKCβI RDF]
turnover by the kinase (in words) (PKCβI; Figure S3): excellent substrates
Km (PKCβI; [1]): 0.81 ± 0.18 µM
Vmax (PKCβI; [1]): 0.76 ± 0.06 µmol/mg/min

Ac-LRRAS*L-DPro-Sox-G-CONH2 [PKA BTF]
Km (PKA): 2.7 ± 0.4 µM
Vmax (PKA): 26.5 ± 1.1 µmol/mg/min

Ac-R-CSox-DY*-Nle-TMQIGKK-CONH2 [IRK RDF]
Km (IRK): 27.1 ± 3.9 µM
Vmax (IRK): 6.3 ± 0.4 µmol/mg/min
Catalytic Efficiency (IRK): 1

Ac-RKRKGS*F-CSox-YGG-CONH2 [PKCδ RDF]
turnover by the kinase (in words) (PKCδ; Figure S3): excellent substrates
Km (PKCδ; [1]): 0.48 ± 0.07 µM
Vmax (PKCδ; [1]): 0.39 ± 0.02 µmol/mg/min

Ac-Sox-PEIY*GEFEAKKKK-CONH2 [Src BTF]
Km (Src): 30.7 ± 5.8 µM
Vmax (Src): 0.54 ± 0.04 µmol/mg/min
Catalytic Efficiency (Src): 1

Ac-Sox-PGDY*-Nle-TMQIGKK-CONH2 [IRK BTF]
Km (IRK): 25.7 ± 0.7 µM
Vmax (IRK): 7.3 ± 2.2 µmol/mg/min
Catalytic Efficiency (IRK): 1
